ChEMBL document CHEMBL4138096, “Design, synthesis, molecular docking and cytotoxic evaluation of novel 2-furybenzimidazoles as VEGFR-2 inhibitors” (Eur J Med Chem, 2017)
pIC50: −log10 of the molar value.

How the values were obtained:
MCF7 [1] = experiment: Inhibition of VEGFR2 protein expression in human MCF7 cells at cytotoxic IC50 after 24 hrs by ELISA relative to untreated control; type: functional
Outline: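 MCF-7 cells treated with compound in DMSO for 24 h at 37 °C, humidified 5% CO2. Cells were harvested and homogenised in saline. VEGFR-2 in homogenate was measured by double-antibody sandwich ELISA (monoclonal capture, biotinylated goat polyclonal detection, avidin-biotin-peroxidase, TMB, OD 451 nm). Levels (ng/ml) came from a standard curve as duplicate determinations, and % change was taken versus untreated cells.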

MCF7 [2] = experiment: Cytotoxicity against human MCF7 cells assessed as reduction in cell viability after 48 hrs by SRB assay; type: functional, cell-based; conditions: MCF7, 48 h
Outline: (§1)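 Cells seeded and allowed to attach 24 h, then exposed to compound at […] for 48 h at 37 °C, 5% CO2. Fixed, stained with sulforhodamine B, bound dye released in Tris EDTA and read on ELISA reader. IC50 taken from survival curve (surviving fraction vs concentration); mean of four independent experiments.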

[3] = target: Vascular endothelial growth factor receptor 2 (Homo sapiens, UniProt P35968); experiment: Inhibition of human VEGFR2 using TMB substrate by ELISA
Chain of Vascular endothelial growth factor receptor 2 (P35968 whole entry): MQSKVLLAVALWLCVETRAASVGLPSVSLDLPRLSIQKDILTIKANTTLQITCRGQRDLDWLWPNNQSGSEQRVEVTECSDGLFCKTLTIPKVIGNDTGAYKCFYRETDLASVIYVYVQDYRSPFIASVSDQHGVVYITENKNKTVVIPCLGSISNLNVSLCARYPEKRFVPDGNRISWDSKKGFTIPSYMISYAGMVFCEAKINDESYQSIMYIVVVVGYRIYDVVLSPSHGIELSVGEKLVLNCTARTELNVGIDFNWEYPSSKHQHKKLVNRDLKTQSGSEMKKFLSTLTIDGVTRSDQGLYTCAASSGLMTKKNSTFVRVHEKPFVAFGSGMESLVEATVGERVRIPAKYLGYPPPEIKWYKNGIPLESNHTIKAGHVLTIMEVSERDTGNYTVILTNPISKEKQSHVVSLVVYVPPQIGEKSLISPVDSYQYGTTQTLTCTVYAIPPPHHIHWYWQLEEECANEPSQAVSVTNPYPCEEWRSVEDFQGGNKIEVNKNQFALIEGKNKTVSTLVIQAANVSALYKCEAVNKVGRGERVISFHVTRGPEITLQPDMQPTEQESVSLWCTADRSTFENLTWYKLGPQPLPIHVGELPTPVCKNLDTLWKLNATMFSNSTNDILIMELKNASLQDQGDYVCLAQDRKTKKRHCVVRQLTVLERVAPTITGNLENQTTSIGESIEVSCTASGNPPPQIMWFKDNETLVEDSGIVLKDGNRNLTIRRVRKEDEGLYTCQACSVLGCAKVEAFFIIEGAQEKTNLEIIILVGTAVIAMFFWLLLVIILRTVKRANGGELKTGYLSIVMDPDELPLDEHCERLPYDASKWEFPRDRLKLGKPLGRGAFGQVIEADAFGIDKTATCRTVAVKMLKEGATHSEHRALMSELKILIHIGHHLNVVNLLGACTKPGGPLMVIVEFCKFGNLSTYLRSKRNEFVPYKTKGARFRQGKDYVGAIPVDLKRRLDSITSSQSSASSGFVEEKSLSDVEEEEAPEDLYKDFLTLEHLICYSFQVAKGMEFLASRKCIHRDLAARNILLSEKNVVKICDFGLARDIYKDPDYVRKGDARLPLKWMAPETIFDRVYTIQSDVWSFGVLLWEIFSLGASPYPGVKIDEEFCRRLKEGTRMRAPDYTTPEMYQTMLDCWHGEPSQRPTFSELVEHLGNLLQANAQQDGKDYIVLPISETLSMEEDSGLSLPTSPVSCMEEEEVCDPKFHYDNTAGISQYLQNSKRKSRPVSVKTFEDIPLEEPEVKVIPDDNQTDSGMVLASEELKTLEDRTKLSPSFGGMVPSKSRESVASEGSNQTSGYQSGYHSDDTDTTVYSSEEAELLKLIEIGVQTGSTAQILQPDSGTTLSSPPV

HepG2 = experiment: Cytotoxicity against human HepG2 cells assessed as reduction in cell viability after 48 hrs by SRB assay; type: functional, cell-based; conditions: HepG2, 48 h; outline: as §1

NNC(=O)CSc1nnc(Cn2c(-c3ccco3)nc3ccccc32)s1
inhibition (INH) (MCF7 [1]): 96%
pIC50 (MCF7 [2]): 4.67
pIC50 [3]: 5.85
pIC50 (HepG2): 4.57

Cc1ccc(-c2nc3ccccc3n2C(=O)C(=O)n2c(-c3ccc(C)o3)nc3ccccc32)o1
inhibition (INH) (MCF7 [1]): 17%
pIC50 (MCF7 [2]): 4.18
pIC50 (HepG2): < 3.95

Cc1ccc(-c2nc3ccccc3n2CC(=O)NN)o1
inhibition (INH) (MCF7 [1]): 24%
pIC50 (MCF7 [2]): 4.17
pIC50 (HepG2): < 3.73

Cc1ccc(-c2nc3ccccc3n2C(=O)n2c(-c3ccc(C)o3)nc3ccccc32)o1
inhibition (INH) (MCF7 [1]): 9%
pIC50 (MCF7 [2]): 4.23
pIC50 (HepG2): < 3.93

CCOC(=O)Cn1c(-c2ccc(C)o2)nc2ccccc21
inhibition (INH) (MCF7 [1]): 25%
pIC50 (MCF7 [2]): 4.20
pIC50 (HepG2): < 3.75

SC1=NNCC(n2c(-c3ccco3)nc3ccccc32)=N1
inhibition (INH) (MCF7 [1]): 40%
pIC50 (MCF7 [2]): 4.22
pIC50 (HepG2): 4.21

O=C(Cn1c(-c2ccco2)nc2ccccc21)N/N=C/c1ccccc1Cl
inhibition (INH) (MCF7 [1]): 94%
pIC50 (MCF7 [2]): 4.58
pIC50 [3]: 6.19
pIC50 (HepG2): 4.59

S=c1[nH]nc(Cn2c(-c3ccco3)nc3ccccc32)s1
inhibition (INH) (MCF7 [1]): 14%
pIC50 (MCF7 [2]): 4.28
pIC50 (HepG2): 4.32

Cc1ccc(-c2nc3ccccc3n2CC(=O)N/N=C/c2ccccc2Cl)o1
inhibition (INH) (MCF7 [1]): 96%
pIC50 (MCF7 [2]): 4.67
pIC50 [3]: 5.90
pIC50 (HepG2): 4.65

c1ccc2[nH]c(-c3ccc(CN4CCOCC4)o3)nc2c1
inhibition (INH) (MCF7 [1]): 58%
pIC50 (MCF7 [2]): 4.26
pIC50 (HepG2): 3.89

NC(=O)/C(=C\c1ccccc1)n1c(-c2ccco2)nc2ccccc21
inhibition (INH) (MCF7 [1]): 80%
pIC50 (MCF7 [2]): 4.41
pIC50 (HepG2): 4.20

CCOC(=O)CSc1nnc(Cn2c(-c3ccco3)nc3ccccc32)s1
inhibition (INH) (MCF7 [1]): 92%
pIC50 (MCF7 [2]): 4.55
pIC50 (HepG2): 4.21

CCOC(=O)Cn1c(-c2ccco2)nc2ccccc21
inhibition (INH) (MCF7 [1]): 57%
pIC50 (MCF7 [2]): 4.24
pIC50 (HepG2): < 3.73

COC(=O)Cn1c(-c2ccco2)nc2ccccc21
inhibition (INH) (MCF7 [1]): 61%
pIC50 (MCF7 [2]): 4.09
pIC50 (HepG2): 4.17

O=C(CCl)n1c(-c2ccco2)nc2ccccc21
inhibition (INH) (MCF7 [1]): 40%
pIC50 (MCF7 [2]): 4.22
pIC50 (HepG2): 4.22

ClC(Cl)(Cl)c1nnc(Cn2c(-c3ccco3)nc3ccccc32)o1
pIC50 (MCF7 [2]): < 3.88
pIC50 (HepG2): 4.07

c1coc(-c2nc3ccccc3[nH]2)c1 [FUBERIDAZOLE]
inhibition (INH) (MCF7 [1]): 43%
pIC50 (MCF7 [2]): 3.98
pIC50 (HepG2): 3.99

Cc1ccc(-c2nc3ccccc3[nH]2)o1
inhibition (INH) (MCF7 [1]): 39%
pIC50 (MCF7 [2]): 4.26

CNC(=O)c1cc(Oc2ccc(NC(=O)Nc3ccc(Cl)c(C(F)(F)F)c3)cc2)ccn1 [SORAFENIB]
inhibition (INH) (MCF7 [1]): 95.75%
IC50 (MCF7 [2]): 4.33 µg/mL

NC(=O)/C(=C\c1ccccc1Cl)n1c(-c2ccco2)nc2ccccc21
inhibition (INH) (MCF7 [1]): 57%
pIC50 (MCF7 [2]): 4.40
pIC50 (HepG2): 4.35

N#CCn1c(-c2ccco2)nc2ccccc21
inhibition (INH) (MCF7 [1]): 39%
pIC50 (MCF7 [2]): 4.05
pIC50 (HepG2): 4.05

O=C1CS/C(=C/n2c(-c3ccco3)nc3ccccc32)N1
inhibition (INH) (MCF7 [1]): 86%
pIC50 (MCF7 [2]): 4.54
pIC50 (HepG2): 4.51

O=C(O)Cn1c(-c2ccco2)nc2ccccc21
inhibition (INH) (MCF7 [1]): 61%
pIC50 (MCF7 [2]): 4.20
pIC50 (HepG2): 3.83

COC(=O)Cn1c(-c2ccc(C)o2)nc2ccccc21
inhibition (INH) (MCF7 [1]): 38%
pIC50 (MCF7 [2]): 4.06
pIC50 (HepG2): < 3.73

CC/C(=C(\c1ccccc1)c1ccc(OCCN(C)C)cc1)c1ccccc1 [TAMOXIFEN]
inhibition (INH) (MCF7 [1]): 98%

N=C(Cn1c(-c2ccco2)nc2ccccc21)NN
inhibition (INH) (MCF7 [1]): 27%
pIC50 (MCF7 [2]): 4.27
pIC50 (HepG2): 4.13

N=C1N=C(n2c(-c3ccco3)nc3ccccc32)CN1
inhibition (INH) (MCF7 [1]): 22%
pIC50 (MCF7 [2]): 4.03
pIC50 (HepG2): 4.20

Cc1ccc(-c2nc3ccccc3n2Cc2nnco2)o1
pIC50 (MCF7 [2]): < 3.75
pIC50 (HepG2): 3.88

Cc1ccc(-c2nc3ccccc3n2CC(=O)O)o1
inhibition (INH) (MCF7 [1]): 20%
pIC50 (MCF7 [2]): 3.86
pIC50 (HepG2): < 3.71

NC(=O)Cn1c(-c2ccco2)nc2ccccc21
inhibition (INH) (MCF7 [1]): 13%
pIC50 (MCF7 [2]): 3.93
pIC50 (HepG2): 3.80

N#C/C(=C1/SCC(=O)N1c1ccccc1)n1c(-c2ccco2)nc2ccccc21
inhibition (INH) (MCF7 [1]): 55%
pIC50 (MCF7 [2]): 4.25
pIC50 (HepG2): 4.40

NNC(=O)Cn1c(-c2ccco2)nc2ccccc21
inhibition (INH) (MCF7 [1]): 19%
pIC50 (HepG2): < 3.71
